ChEMBL document CHEMBL1157643, “SAR and molecular mechanism study of novel acylhydrazone compounds targeting HIV-1 CA” (Bioorg Med Chem, 2010)
Calls of active or inactive are those of the source. The rule behind the calls is not given here.

Assays:
[1] = molecular target: Structural capsid protein (Human immunodeficiency virus 1) (UniProt Q76129); assay: Binding affinity to HIV1 capsid protein assessed as viral capsid assembly rate at 1 mM by ultraviolet spectrophotometry (RVb= 60.56 +/- 3.77 milliOD/min)
[2] = Cytotoxicity against mock-infected human CEM174 cells after 5 days by MTT assay; type: cell-based; conditions: read-out: TC50
Summary of the method: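 Uninfected CEM174 cells handled as in the antiviral assay (1 × 10⁵ cells/mL, compound dilutions, 5 days, 37 °C, 5% CO₂). Proliferation read by MTT reduction. TC₅₀ = concentration inhibiting cell proliferation by 50%.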

[3] = Therapeutic index, TC50 for human CEM174 cells to EC50 for SIV-induced syncytium in human CEM174 cells; type: cell-based; conditions: read-out: TI
Summary of the method: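 Ratio TC₅₀/EC₅₀. TC₅₀ comes from the MTT proliferation assay in uninfected CEM174 cells. EC₅₀ comes from microscopic scoring of syncytia in CEM174 cells infected with 100 TCID₅₀ SIV per well. Both were run over 5 days at 37 °C, 5% CO₂.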

[4] = system: Simian immunodeficiency virus; assay: Antiviral activity against SIV-induced syncytium in human CEM174 cells assessed as inhibition of virus-induced cytopathogenicity after 5 days; type: functional, organism-based; conditions: CEM174, 120 h
Summary of the method: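 CEM174 cells at 1 × 10⁵ cells/mL in 96-well format, infected with 100 TCID₅₀ SIV per well alongside serial dilutions of compound. Incubated 5 days at 37 °C, 5% CO₂, humidified. Syncytium (giant cell) formation scored microscopically. EC₅₀ = concentration protecting cells 50% against SIV cytopathogenicity.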

[5] = molecular target: Structural capsid protein (Human immunodeficiency virus 1) (UniProt Q76129); assay: Binding affinity to HIV1 capsid protein assessed as inhibition of viral capsid assembly at 1 mM after 600 mins by turbidity-based ultraviolet spectrophotometry

Structural capsid protein (Human immunodeficiency virus 1), sequence (Q76129 as listed by the source): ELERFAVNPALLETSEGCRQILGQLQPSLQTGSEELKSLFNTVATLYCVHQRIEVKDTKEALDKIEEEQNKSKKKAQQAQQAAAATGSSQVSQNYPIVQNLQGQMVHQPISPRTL

Row | Compound | Activity (milli optical density/minute) [1] | CC50 at 120 h [2] | selectivity ratio [3] | EC50 [4] | inhibition [5]
1 | COc1ccc(C(=O)N[C@@H](Cc2ccc(O)cc2)C(=O)N/N=C/c2ccco2)cc1 | 19.1 | 30.6 µM | 3.38 | 9.03 µM | 
2 | CC[C@@H](C)[C@H](NC(=O)c1ccc(OC)cc1)C(=O)N/N=C/c1ccco1 | 5.82 | > 100 µM | > 58.8 | 1.7 µM | 
3 | CCC(C)[C@H](NC(=O)c1ccc(OC)cc1)C(=O)N/N=C/c1ccc(Cl)cc1 (mixture of isomers) | 10.2 | > 100 µM | > 12.3 | 8.1 µM | 
4 | CC[C@@H](C)[C@H](NC(=O)c1ccc(OC)cc1)C(=O)N/N=C/c1ccccc1 | 25.4 | 77.9 µM | 10.2 | 7.65 µM | 
5 | COc1ccc(/C=N/NC(=O)[C@H](Cc2c[nH]cn2)NC(=O)c2ccc(OC)cc2)cc1 | 3.58 | > 100 µM | > 244 | 0.41 µM | Active
6 | COc1ccc(C(=O)N[C@@H](Cc2c[nH]cn2)C(=O)N/N=C/c2ccco2)cc1 | 29.3 | > 100 µM | > 11.8 | 8.44 µM | 
7 | COc1ccc(C(=O)N[C@@H](Cc2ccc(O)cc2)C(=O)N/N=C/c2ccc(C)cc2)cc1 | 20.4 | 41.1 µM | 7.9 | 5.21 µM | 
8 | COc1ccc(C(=O)N[C@H](C(=O)N/N=C/c2ccc(O)cc2)[C@@H](C)O)cc1 | 24.9 | > 100 µM | > 12.3 | 8.13 µM | 
9 | COc1ccc(C(=O)N[C@@H](Cc2c[nH]cn2)C(=O)N/N=C/c2ccc(O)cc2)cc1 | 24.7 | > 100 µM | > 31.4 | 3.18 µM | 
10 | COc1ccc(C(=O)N[C@@H](Cc2ccc(O)cc2)C(=O)N/N=C/c2ccc(Cl)cc2)cc1 | 24.3 | 40 µM | 2.69 | 14.9 µM | inactive
11 | COc1ccc(C(=O)N[C@H](C(=O)N/N=C/c2ccccc2)[C@H](C)O)cc1 | 21.4 | > 100 µM | > 130 | 0.77 µM | 
12 | CC[C@@H](C)[C@H](NC(=O)c1ccc(OC)cc1)C(=O)N/N=C/c1ccc(O)cc1 | 30.1 | > 100 µM | > 24.1 | 4.15 µM | 
13 | CC[C@@H](C)[C@H](NC(=O)c1ccc(OC)cc1)C(=O)N/N=C/c1ccc(C)cc1 | 33.4 | > 100 µM | > 7.2 | 13.9 µM | inactive
14 | COc1ccc(C(=O)N[C@@H](C)C(=O)N/N=C/c2ccccc2)cc1 |  | > 100 µM | > 15.6 | 6.41 µM | 
15 | COc1ccc(C(=O)N[C@@H](Cc2c[nH]cn2)C(=O)N/N=C/c2ccc(C)cc2)cc1 | 6.05 | > 100 µM | > 64.5 | 1.55 µM | 
16 | COc1ccc(C(=O)N[C@H](C(=O)N/N=C/c2ccc(Cl)cc2)[C@@H](C)O)cc1 | 49.5 | > 100 µM | > 20.1 | 4.98 µM | 
17 | COc1ccc(C(=O)N[C@@H](Cc2c[nH]cn2)C(=O)N/N=C/c2ccc([N+](=O)[O-])cc2)cc1 | 12.6 | > 100 µM | > 22.7 | 4.4 µM | 
18 | COc1ccc(C(=O)N[C@H](C(=O)N/N=C/c2ccc(C)cc2)[C@H](C)O)cc1 | 11.9 | > 100 µM | > 12.2 | 8.17 µM | 
19 | COc1ccc(C(=O)N[C@@H](Cc2c[nH]cn2)C(=O)N/N=C/c2ccccc2)cc1 | 3.26 | > 100 µM | > 179 | 0.56 µM | Active
20 | COc1ccc(C(=O)N[C@@H](Cc2c[nH]cn2)C(=O)N/N=C/c2ccc(Cl)cc2)cc1 | 8.89 | > 100 µM | > 30.6 | 3.27 µM | 
21 | COc1ccc(C(=O)N[C@H](C(=O)N/N=C/c2ccccc2)C(C)C)cc1 |  | > 100 µM | > 24.5 | 4.08 µM | 
22 | COc1ccc(C(=O)N[C@@H](Cc2ccc(O)cc2)C(=O)N/N=C/c2ccc(O)cc2)cc1 | 8.77 | > 100 µM | > 12.8 | 7.81 µM | 
23 | Cc1ccc(S(=O)(=O)C[C@@H](Cc2ccccc2)C(=O)N/N=C/c2ccc3c(c2)OCO3)cc1 |  |  |  | 0.17 µM | 
24 | COc1ccc(C(=O)N[C@@H](Cc2ccc(O)cc2)C(=O)N/N=C/c2ccccc2)cc1 | 32.5 | > 100 µM | > 21.7 | 4.61 µM | 
